F-actin modifier: modifiers of F-actin cytoskeleton organization, primary screen, imaging, HUVEC, phalloidin staining, high-content imaging. AID 836, 2007. 91,000 tested, 0.18% active. inhibition, % at 2 µM. HUVEC TNFa F-actin phalloidin imaging;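 active = inhibition above the batch mean plus 3 SD and confirmed as a hit by visual image inspection, cut at about 30% in these data, passing the limit was not always enough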
Pyk2 oligo antag: antagonists of Pyk2 self-association, primary screen, Q293 cells, FERM NanoBiT luminescence, HTS | Protein-tyrosine kinase 2-beta (Homo sapiens), Q14289 | active compounds read low | z-score (the deposit names both 25 µM and 10 µM) | 99,000 tested, 0.83% active;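 active = Z-score of -3 or lower, scaled per plate to the spread of control and sample wells; inactive = z-score above -3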;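 note: negative z-score means lost luminescence so less FERM oligomerization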
Target sequence (Q14289 whole entry, looked up): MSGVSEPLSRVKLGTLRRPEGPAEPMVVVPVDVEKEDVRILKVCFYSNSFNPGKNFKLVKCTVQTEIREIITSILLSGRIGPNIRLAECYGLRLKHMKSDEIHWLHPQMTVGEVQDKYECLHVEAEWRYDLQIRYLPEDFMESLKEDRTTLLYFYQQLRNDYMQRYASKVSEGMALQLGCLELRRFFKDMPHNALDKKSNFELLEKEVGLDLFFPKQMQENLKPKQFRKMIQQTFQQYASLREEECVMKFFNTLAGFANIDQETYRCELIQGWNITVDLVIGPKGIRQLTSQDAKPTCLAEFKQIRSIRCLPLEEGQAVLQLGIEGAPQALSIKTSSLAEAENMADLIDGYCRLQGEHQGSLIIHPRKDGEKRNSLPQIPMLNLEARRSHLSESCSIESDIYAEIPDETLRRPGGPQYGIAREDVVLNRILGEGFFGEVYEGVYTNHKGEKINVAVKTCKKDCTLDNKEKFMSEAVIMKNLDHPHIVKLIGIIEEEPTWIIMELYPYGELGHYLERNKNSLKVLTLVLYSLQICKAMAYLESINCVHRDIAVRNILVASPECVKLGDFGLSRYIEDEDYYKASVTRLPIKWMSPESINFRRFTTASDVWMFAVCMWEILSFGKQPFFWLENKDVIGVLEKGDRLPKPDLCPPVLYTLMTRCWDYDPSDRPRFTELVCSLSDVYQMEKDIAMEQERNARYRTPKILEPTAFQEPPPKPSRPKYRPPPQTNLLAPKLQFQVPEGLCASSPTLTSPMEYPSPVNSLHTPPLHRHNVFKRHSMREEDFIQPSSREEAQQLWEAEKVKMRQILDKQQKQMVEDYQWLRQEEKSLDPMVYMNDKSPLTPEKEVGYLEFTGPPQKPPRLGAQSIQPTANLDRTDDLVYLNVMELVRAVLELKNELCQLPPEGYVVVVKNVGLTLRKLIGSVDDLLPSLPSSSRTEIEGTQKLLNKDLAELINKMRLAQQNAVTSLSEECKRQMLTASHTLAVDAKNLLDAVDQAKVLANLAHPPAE
Lung fibro prol: antiproliferative effect on LL 47 fibroblasts – human, LL 47 cells, CellTiter-Glo luminescence, primary screen | LL 47 human lung fibroblast viability, ATP luminescence; active compounds read low | viability, % at 10 µM | 85,000 tested, 1.1% active;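 active = viability at or below 50% in the single dose screen; inactive = viability above 50%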;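 note: compound exposure lasted 72 h before the ATP readout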
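Material: human lung fibroblast line LL 47, low passage; Evaluation: viability percentage against median untreated-cell control; Buffer or medium: 15% FBS in IMEM; Incubation: 72 h compound exposure at 37 °C after overnight plating; Dosing: 0.1% DMSO in all compound wells; Measured by: CellTiter-Glo luminescence.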
Jurkat tox 60K: cytotoxicity toward Jurkat T cells, primary screen, cytotoxicity control, cell-based, Jurkat E6.1, 60K MLSMR library. 56,000 tested, 1.2% active. AID 463, 2006. Jurkat E6.1 viability, ATP luminescence, 48 h. inhibition, % at 4 µM;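 active = inhibition above the mean inhibition of all tested compounds plus 3 SD, cut at about 28% in these data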
HUVEC inhibit: inhibitors of HUVEC proliferation, primary screen, cell-based, 384-well | CellTiter-Glo luminescence, 72 h; active compounds read low | viability, % at 10 µM (by protocol) | 86,000 tested, 1.1% active | AID 648, 2007;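 active = viability at or below 30%; inactive = viability above 30%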
H69AR growth 86K: proliferation blockers of H69AR lung cancer cells, primary screen, cell-based, human, 86K library; H69AR lung tumor viability, ATP luminescence, 72 h; active compounds read low; viability, % at 10 µM; 85,000 tested, 6% active;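 active = viability at or below 40%; inactive = viability above 40%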;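 note: multidrug resistant small cell line overexpressing MRP-1 efflux transporter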
Of the large screens only hits and unclear results are named; the others gave an inactive call. Most compounds without a hit are left out; they make up all but 6% or so of the library.

Oc1ccc(Cl)cc1-c1cc(-c2ccccc2Cl)[nH]n1	H69AR growth 86K 30.9 (no result: Jurkat tox 60K)
COc1cccc(OC)c1-c1nnc(-c2cn(C)c3ccccc23)o1	none
CCOc1ccc(C2=Nn3c(nnc3-c3ccc(OC)cc3)SC2)cc1	Lung fibro prol 49, Jurkat tox 60K 62, H69AR growth 86K 14
CCOC(=O)C1CCCN(C(=O)c2sc3nc(-c4ccc(F)cc4)cn3c2C)C1 (centres undefined)	none
O=C(CS(=O)c1ccc(C(F)(F)F)cc1[N+](=O)[O-])Oc1ccc(Cl)cc1 (centres undefined)	H69AR growth 86K 20.6 (no result: Jurkat tox 60K)
COc1ccc(-c2cn3c(C)c(C(=O)Nc4cccc(NC(C)=O)c4)sc3n2)cc1	HUVEC inhibit 23, H69AR growth 86K 26
O=c1[nH]c2ccccc2n1CCCSc1cnc2ccccc2n1	H69AR growth 86K 38.3
COC(=O)C1=CN(C(C)C)C=C(C(=O)OC)C1c1cccc(OC)c1	none
Cn1c(-c2ccc3c(c2)OCO3)cnc1NCc1cccc(Cl)c1	H69AR growth 86K 33
O=c1oc2ccccc2n1CSc1nc2ccccc2s1	none
CCCC(=O)Nc1ccc(Cl)c(NC(=O)c2ccco2)c1	none
Cc1ccccc1NC(=O)c1c(-c2ccccc2)noc1C	none
O=C(Nc1ccc(S(=O)(=O)Nc2ncccn2)cc1)c1ccc(Br)s1	none (no result: Lung fibro prol, Jurkat tox 60K, HUVEC inhibit, H69AR growth 86K)
COc1ccc(N2CCN(C(=O)CSc3nnc4c(C)cc5cc(C)ccc5n34)CC2)cc1	F-actin modifier 51 (no result: Lung fibro prol, Jurkat tox 60K, HUVEC inhibit, H69AR growth 86K)
CCN(CC(O)Cn1c2ccccc2c2ccccc21)S(=O)(=O)c1ccc(C)cc1 (centres undefined)	HUVEC inhibit 27.0, H69AR growth 86K 26.8 (no result: F-actin modifier, Jurkat tox 60K)
O=C(CCN1C(=O)CSC1=O)Nc1ccccc1	none
Cc1[nH]c2ccc(-c3nnc(SCC(=O)c4ccc(F)cc4)o3)cc2c1C	H69AR growth 86K 26
O=C(Cc1ccc(Cl)cc1)Nc1ccc2oc(-c3ccncc3)nc2c1	Lung fibro prol 8.1, HUVEC inhibit 18, H69AR growth 86K 32
CCn1c(NC(C)=O)nc2ccccc21	none (no result: Jurkat tox 60K)
CCCc1nc2ccccc2c(=O)n1/N=C/c1c(C)[nH]n(-c2ccc(C)cc2)c1=O	H69AR growth 86K 27.1
O=C(C#Cc1ccccc1)c1cccc([N+](=O)[O-])c1	Lung fibro prol 18, H69AR growth 86K 1.4 (no result: Jurkat tox 60K)
CCOC(=O)c1c(NC(=O)c2ccc(-n3cnnn3)cc2)sc2c1CCCC2	H69AR growth 86K 2.1 (no result: F-actin modifier, Pyk2 oligo antag, Lung fibro prol)
CNCCCCOc1ccccc1-c1ccccc1	none (no result: F-actin modifier, Lung fibro prol, Jurkat tox 60K, HUVEC inhibit, H69AR growth 86K)
N#C/C(=C/c1ccc(N2CCOCC2)o1)c1ccc(Cl)cc1	none (no result: Lung fibro prol, Jurkat tox 60K, HUVEC inhibit, H69AR growth 86K)
CCn1c(=O)c2cc(C(=O)N3CCN(C(=O)c4ccco4)CC3)sc2c2ccccc21	none (no result: F-actin modifier, Pyk2 oligo antag)
COC(=O)c1ccc(Oc2nc3ccccc3n3c(C)nnc23)cc1	none (no result: F-actin modifier, Pyk2 oligo antag, Jurkat tox 60K)
CC(C)(C)C(=O)NC1CCN(S(=O)(=O)c2ccc(C(F)(F)F)cc2)CC1	none (no result: Jurkat tox 60K)
COc1ccc(-n2c(N)c(-c3nc4ccccc4n3C)sc2=S)cc1	none (no result: Lung fibro prol, Jurkat tox 60K, HUVEC inhibit, H69AR growth 86K)
Cn1c(-c2ccc3c(c2)OCO3)cnc1NCc1ccccc1	H69AR growth 86K 24
COc1ccc(OC)c(C2=Nn3c(nnc3-c3ccco3)SC2)c1	none (no result: Jurkat tox 60K)
O=C(NCCCn1ccnc1)c1ccc(S(=O)(=O)N2CCCCCC2)cc1	none (no result: Jurkat tox 60K)
COc1cc2c3nnc(-c4ccc(F)cc4)c-3cn(Cc3ccccc3)c2cc1OC	F-actin modifier 33, Lung fibro prol 2.7, HUVEC inhibit 1.8, H69AR growth 86K 1.5 (no result: Pyk2 oligo antag, Jurkat tox 60K)
Cc1c(C(=O)Nc2ccncc2)sc2nc(-c3ccc(F)cc3)cn12	HUVEC inhibit 29, H69AR growth 86K 17 (no result: F-actin modifier, Pyk2 oligo antag)
Cc1nc(NC(=O)c2ccc(Cl)cc2)sc1-c1csc(Nc2cccc(F)c2)n1	none (no result: Pyk2 oligo antag, Lung fibro prol, Jurkat tox 60K, HUVEC inhibit, H69AR growth 86K)
CCN(CC)c1ccc(NC(=O)Nc2cccc(C(C)=O)c2)cc1	none
Cc1ccc(C(=O)c2coc3ccc(O)c(CN4CCN(C)CC4)c23)cc1	none
CCOC(=O)C1CCCN(C(=O)c2cc3c(-c4cccc(OC)c4)nn(C)c3s2)C1 (centres undefined)	Jurkat tox 60K 79, H69AR growth 86K 22
CCOc1ccc(NCc2nnc(SCC(=O)Nc3cc(C)on3)n2-c2ccccc2OC)cc1	H69AR growth 86K 12
C=CCn1c2ccccc2c2nnc(SCCCn3c(=O)[nH]c4ccccc43)nc21	Pyk2 oligo antag -3.91 (no result: Lung fibro prol, Jurkat tox 60K, HUVEC inhibit, H69AR growth 86K)
O=C(CCn1c(=S)[nH]c2ccccc2c1=O)N1CCN(c2ccccn2)CC1	none (no result: F-actin modifier, Pyk2 oligo antag, Jurkat tox 60K)
